Legend:
[1] = molecular target: Serotonin 3 (5-HT3) receptor (Rattus norvegicus) (UniProt P35563+Q9JJ16); assay: Selectivity for glycine receptor measured as KA over 5HT3 receptor measured as IC50 in Wistar rat synaptosomal membranes; assay type: cell membranes
Rattus norvegicus = organism: Rattus norvegicus; assay: Displacement of [3H]strychnine from glycine receptor in Wistar rat spinal cord synaptosomal membranes; assay type: cell membranes; conditions: Membrane
[2] = molecular target: T1, Serotonin 3 (5-HT3) receptor (Rattus norvegicus, UniProt P35563+Q9JJ16); assay: Displacement of [3H]granisetron from 5HT3 receptor in Wistar rat cerebral cortex synaptosomal membranes; assay type: cell membranes, Membrane
T1 sequence (P35563 whole entry): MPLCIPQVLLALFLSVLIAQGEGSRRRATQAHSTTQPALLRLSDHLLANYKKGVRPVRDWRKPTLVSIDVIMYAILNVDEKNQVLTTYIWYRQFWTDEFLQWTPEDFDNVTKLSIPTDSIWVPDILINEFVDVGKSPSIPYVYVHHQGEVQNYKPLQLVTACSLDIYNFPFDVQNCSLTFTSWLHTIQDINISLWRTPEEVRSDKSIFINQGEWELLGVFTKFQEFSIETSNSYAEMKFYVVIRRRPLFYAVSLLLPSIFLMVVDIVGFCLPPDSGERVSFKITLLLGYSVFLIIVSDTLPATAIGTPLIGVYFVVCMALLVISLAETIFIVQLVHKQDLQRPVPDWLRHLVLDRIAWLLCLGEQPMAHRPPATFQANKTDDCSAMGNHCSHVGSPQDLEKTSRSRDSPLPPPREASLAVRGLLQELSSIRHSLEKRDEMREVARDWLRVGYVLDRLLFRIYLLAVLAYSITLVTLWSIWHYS
T1 sequence (Q9JJ16 whole entry): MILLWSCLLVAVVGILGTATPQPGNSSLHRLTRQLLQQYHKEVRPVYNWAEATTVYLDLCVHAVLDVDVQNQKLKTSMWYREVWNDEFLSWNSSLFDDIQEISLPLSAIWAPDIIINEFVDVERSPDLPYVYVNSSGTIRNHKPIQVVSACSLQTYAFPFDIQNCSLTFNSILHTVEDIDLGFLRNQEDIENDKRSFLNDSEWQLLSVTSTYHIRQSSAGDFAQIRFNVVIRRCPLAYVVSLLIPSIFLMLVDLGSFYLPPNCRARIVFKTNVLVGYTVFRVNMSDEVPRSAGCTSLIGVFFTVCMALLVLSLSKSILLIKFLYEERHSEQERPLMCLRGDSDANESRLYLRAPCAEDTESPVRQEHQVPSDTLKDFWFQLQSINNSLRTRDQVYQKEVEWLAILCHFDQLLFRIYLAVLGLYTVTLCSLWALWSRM
Procedure, shortened: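 Male Wistar rat cerebral cortex plus hippocampus synaptosomal membranes, in 10 mM HEPES with 140 mM NaCl (pH 7.5). Incubated with 0.3 nM [3H]granisetron and varied tropeine concentrations for 2.5 h on ice. Nonspecific binding defined with 10 µM granisetron. Duplicate aliquots filtered on PEI-presoaked GF/B filters. Displacement curves fitted with variable slopes; 3-6 experiments.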

Row | SMILES | Selectivity ratio [1] | -Log KA (Rattus norvegicus) | IC50 [2]
1 | O=C(O[C@H]1C[C@H]2CC[C@@H](C1)N2)c1ccccc1 (stereo in doubt; 8) [listing 1 of 2 here] | 0.98 | 5.96 | 
2 | CN1[C@@H]2CC[C@H]1C[C@H](OC(=O)c1cccc([N+](=O)[O-])c1)C2 |  | 5.84 | 
3 | COc1cc(C(=O)O[C@@H]2C[C@H]3CC[C@@H](C2)N3C)cc(OC)c1OC | 0.23 | 5.97 | 231 nM
4 | CCc1ccc(C(=O)O[C@@H]2C[C@H]3CC[C@@H](C2)N3C)cc1 | 0.04 | 5.34 | 182 nM
5 | O=C(O[C@@H]1C[C@H]2CC[C@@H](C1)N2)c1cccc(Cl)c1 | 33.7 | 7.65 | 692 nM
6 | CC1(C)Cc2cc(Cl)cc(C(=O)O[C@H]3C[C@H]4CC[C@@H](C3)N4)c2O1 | 3.37 | 7.74 | 56.2 nM
7 | COc1cccc(C(=O)O[C@@H]2C[C@H]3CC[C@@H](C2)N3)c1 | 33.5 | 8.11 | 262 nM
8 | CN1[C@@H]2CC[C@H]1C[C@@H](NC(=O)c1cc(Cl)cc3c1OC(C)(C)C3)C2 |  | 6.57 | 
9 | COc1cccc(C(=O)O[C@@H]2C[C@H]3CC[C@@H](C2)N3C)c1 | 0.87 | 7.08 | 71 nM
10 | O=C(O[C@H]1C[C@H]2CC[C@@H](C1)N2)c1ccccc1 (stereo in doubt; 4a) [listing 1 of 2 here] | 161 | 7.98 | 
11 | CN1[C@@H]2CC[C@H]1C[C@H](OC(=O)c1ccccc1)C2 (stereo in doubt; 7) [listing 1 of 2 here] | 0.3 | 5.77 | 
12 | CN1[C@@H]2CC[C@H]1C[C@H](OC(=O)c1ccc([N+](=O)[O-])cc1)C2 | 0.2 | 5.29 | 1050 nM
13 | CN1[C@@H]2CC[C@H]1C[C@@H](OC(=O)c1cc(Cl)cc3c1OC(C)(C)C3)C2 | 0.03 | 6.63 | 7.18 nM
14 | CN1[C@@H]2CC[C@H]1C[C@H](OC(=O)c1cccc(Cl)c1)C2 | 0.15 | 6.31 | 67.9 nM
15 | CN1[C@@H]2CC[C@H]1C[C@@H](OC(=O)c1cc(Cl)cc(Cl)c1)C2 |  | 5.99 | 
16 | CN1[C@@H]2CC[C@H]1C[C@H](OC(=O)c1ccccc1)C2 (stereo in doubt; 2a) [listing 1 of 2 here] |  |  | 299 nM
17 | Nc1cccc(C(=O)O[C@@H]2C[C@H]3CC[C@@H](C2)N3)c1 | 10.3 | 7.23 | 577 nM
18 | CN1[C@@H]2CC[C@H]1C[C@H](OC(=O)c1ccccc1)C2 (stereo in doubt; 7) [listing 2 of 2 here] |  |  | 499 nM
19 | O=C(O[C@H]1C[C@H]2CC[C@@H](C1)N2)c1ccccc1 (stereo in doubt; 4a) [listing 2 of 2 here] |  |  | 1560 nM
20 | CN1[C@@H]2CC[C@H]1C[C@H](NC(=O)c1ccccc1)C2 |  | 4.8 | 
21 | CN1[C@@H]2CC[C@H]1C[C@H](OC(=O)c1ccc(C(C)(C)C)cc1)C2 |  | 4.53 | 
22 | CN1[C@@H]2CC[C@H]1C[C@H](OC(=O)c1ccccc1)C2 (stereo in doubt; 2a) [listing 2 of 2 here] | 0.78 | 6.39 | 
23 | O=C(O[C@H]1C[C@H]2CC[C@@H](C1)N2)c1ccccc1 (stereo in doubt; 8) [listing 2 of 2 here] |  |  | 1000 nM
24 | CCN1[C@@H]2CC[C@H]1C[C@@H](OC(=O)c1ccccc1)C2 | 0.98 | 6.14 | 716 nM
